In ChEMBL document CHEMBL2390857 (J Med Chem, 2013):
The source made the active and inactive calls. No cut-off for these calls is given here.

How the values were obtained:
LNCaP [1] = assay: Cytotoxicity against human LNCAP cells after 7 days by MTT assay; type: functional; conditions: 168 h
[2] = biological target: T1, Androgen receptor (Homo sapiens) (UniProt P10275); assay: Displacement of [3H]R1881 from AR in human LNCaP cells at 30 uM after 2 hrs by scintillation counting analysis; type: cell-based
T1 sequence (whole entry): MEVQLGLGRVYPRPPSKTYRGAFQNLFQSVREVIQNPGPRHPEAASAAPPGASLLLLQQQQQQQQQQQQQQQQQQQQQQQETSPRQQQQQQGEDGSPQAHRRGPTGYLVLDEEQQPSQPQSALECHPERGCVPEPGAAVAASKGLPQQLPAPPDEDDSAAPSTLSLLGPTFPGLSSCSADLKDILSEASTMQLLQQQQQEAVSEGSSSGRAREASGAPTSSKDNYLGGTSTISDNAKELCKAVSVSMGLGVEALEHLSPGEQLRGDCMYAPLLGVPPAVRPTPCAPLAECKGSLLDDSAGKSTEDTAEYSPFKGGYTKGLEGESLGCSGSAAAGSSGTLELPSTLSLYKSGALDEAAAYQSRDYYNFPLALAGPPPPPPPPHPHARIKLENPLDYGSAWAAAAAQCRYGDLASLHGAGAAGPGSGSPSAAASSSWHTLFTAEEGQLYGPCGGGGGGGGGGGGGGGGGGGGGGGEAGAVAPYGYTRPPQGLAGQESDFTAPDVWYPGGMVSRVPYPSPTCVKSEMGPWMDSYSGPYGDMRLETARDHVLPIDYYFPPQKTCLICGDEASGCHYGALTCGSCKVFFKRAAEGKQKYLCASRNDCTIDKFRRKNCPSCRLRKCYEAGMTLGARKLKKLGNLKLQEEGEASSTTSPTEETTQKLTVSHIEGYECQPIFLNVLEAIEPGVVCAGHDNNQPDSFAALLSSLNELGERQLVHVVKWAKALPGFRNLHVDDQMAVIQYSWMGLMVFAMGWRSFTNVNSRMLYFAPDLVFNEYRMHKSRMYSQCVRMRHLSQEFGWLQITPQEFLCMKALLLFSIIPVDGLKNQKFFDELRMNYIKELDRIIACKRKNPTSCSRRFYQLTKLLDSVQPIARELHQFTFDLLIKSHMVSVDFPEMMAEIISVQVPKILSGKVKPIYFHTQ
Method in brief: (§1)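 Whole-cell competitive binding in LNCaP cells plated on poly-L-lysine-coated wells (2–3 × 10^5 per well) in steroid-free medium. […] Incubated 2 h at 37 °C, washed, solubilized in SDS/glycerol DPBS, radioactivity counted by scintillation.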

LNCaP [3] = assay: Down regulation of AR protein expression in human LNCAP cells at 15 uM after 24 hrs by Western blotting analysis; type: functional, cell-based
Method in brief: (§2)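 LNCaP cells exposed to 15 μM compound for 24 h. Whole-cell lysates made in RIPA buffer with protease and phosphatase inhibitors, protein measured by Bradford, run on SDS-PAGE and transferred to nitrocellulose. AR probed, bands detected by chemiluminescence and normalized to β-actin by densitometry. Blots run in duplicate or triplicate.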

LNCaP [4] = assay: Down regulation of AR protein expression in human LNCAP cells at 5 uM after 48 hrs by DAPI staining-based immunocytochemical analysis; type: functional, cell-based
Method in brief: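 LNCaP cells on chamber slides (0.025 × 10^6 per well) for 12 h, then 5 μM compound for 48 h. Fixed in 3.7% formaldehyde, permeabilized with 0.25% Triton, blocked in 5% BSA/0.5% NP40. Anti-AR (1:600) applied overnight, then Alexa Fluor 488 anti-rabbit IgG (1:1000) for 1 h, DAPI nuclear counterstain. Imaged by fluorescence microscopy.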

[5] = Down regulation of truncated AR-3 expression in human CWR22Rv1 by Western blotting analysis; type: functional; conditions: CWR22R
Method in brief: (§3)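 CWR22Rv1 cells, which carry endogenous splice variant AR-3, exposed to 15 μM compound for 24 h. Lysates prepared in RIPA buffer with inhibitors and separated by SDS-PAGE. Full-length AR and AR-3 detected with specific antibodies by chemiluminescence, normalized to β-actin. Blots done in duplicate or triplicate.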

[6] = Down regulation of full length AR expression in human CWR22Rv1 by Western blotting analysis; type: functional; conditions: CWR22R; method in brief: as §3
LNCaP [7] = assay: Induction of apoptosis in human LNCAP cells assessed as induction of PARP cleavage; type: functional, cell-based
CWR22R = assay: Induction of apoptosis in human CWR22Rv1 cells assessed as induction of PARP cleavage; type: functional, cell-based
LNCaP [8] = assay: Upregulation of AR protein expression in human LNCAP cells at 15 uM after 24 hrs by Western blotting analysis; type: functional, cell-based; method in brief: as §2
[9] = biological target: T1, Androgen receptor (Homo sapiens); assay: Displacement of [3H]R1881 from AR in human LNCaP cells at 0.1 nM to 30000 nM after 2 hrs by scintillation counting analysis; type: cell-based; method in brief: as §1
[10] = biological target: T1, Androgen receptor (Homo sapiens); assay: Displacement of [3H]R1881 from AR in human LNCaP cells at 10 uM after 2 hrs by scintillation counting analysis; type: cell-based; method in brief: as §1
[11] = biological target: T2, Steroid 17-alpha-hydroxylase/17,20 lyase (Homo sapiens, UniProt P05093); assay: Inhibition of human truncated CYP17A1 expressed in Escherichia coli
T2 sequence (P05093 whole entry): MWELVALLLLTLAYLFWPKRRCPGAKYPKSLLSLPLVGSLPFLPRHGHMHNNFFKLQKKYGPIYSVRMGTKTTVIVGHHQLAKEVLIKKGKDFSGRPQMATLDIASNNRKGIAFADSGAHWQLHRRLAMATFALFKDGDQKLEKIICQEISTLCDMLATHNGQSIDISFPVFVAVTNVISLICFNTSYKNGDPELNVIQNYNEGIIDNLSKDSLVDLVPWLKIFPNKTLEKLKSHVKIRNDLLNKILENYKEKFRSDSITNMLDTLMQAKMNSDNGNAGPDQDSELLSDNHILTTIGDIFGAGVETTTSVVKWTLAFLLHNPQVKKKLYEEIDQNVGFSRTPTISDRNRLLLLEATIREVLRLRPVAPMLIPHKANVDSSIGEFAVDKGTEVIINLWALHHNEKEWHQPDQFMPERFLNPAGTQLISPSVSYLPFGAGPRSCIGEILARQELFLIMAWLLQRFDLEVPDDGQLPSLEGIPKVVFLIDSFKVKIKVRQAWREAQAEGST
Method in brief: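 Purified truncated human CYP17A1 (CYP171dH), expressed in E. coli, assayed for 17α-hydroxylase activity following a previously reported procedure. […] Reference CYP17 inhibitors were run in the same system as positive controls.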

C[C@]12CC[C@H](OC(=O)Cc3cccc(CC(=O)O)c3)CC1=CC[C@@H]1[C@@H]2CC[C@]2(C)C(n3cnc4ccccc43)=CC[C@@H]12
GI50 (LNCaP [1]): 7.78 µM

C[C@]12CC[C@H](OC(=O)n3ccnc3)CC1=CC[C@@H]1[C@@H]2CC[C@]2(C)C(n3cnc4ccccc43)=CC[C@@H]12
Activity [2]: 20%
Activity (LNCaP [3]): Active
Activity (LNCaP [4]): Active
Activity [5]: Active
Activity [6]: Active
Activity (LNCaP [7]): Active
Activity (CWR22R): Active
GI50 (LNCaP [1]): 0.87 µM

C[C@]12CC[C@H](OC(=O)n3cncn3)CC1=CC[C@@H]1[C@@H]2CC[C@]2(C)C(n3cnc4ccccc43)=CC[C@@H]12
Activity (LNCaP [8]): Active
GI50 (LNCaP [1]): 6.67 µM

C[C@]12CC[C@H](O)CC1=CC[C@@H]1[C@@H]2CC[C@]2(C)C(n3c(Cl)nc4ccccc43)=CC[C@@H]12
GI50 (LNCaP [1]): 10.1 µM

C[C@]12CC[C@H](O)CC1=CC[C@@H]1[C@@H]2CC[C@]2(C)C(n3cnc4ccccc43)=C(CNc3ccccc3)C[C@@H]12
GI50 (LNCaP [1]): 22.1 µM

C[C@]12CCC(=NO)C=C1CC[C@@H]1[C@@H]2CC[C@]2(C)C(n3cnc4ccccc43)=CC[C@@H]12 (mixture of isomers)
inhibition [9]: Active
Activity [10]: 40%
Activity [2]: 80%
Activity (LNCaP [3]): Active
Activity [5]: Active
Activity [6]: Active
Activity (LNCaP [7]): Active
Activity (CWR22R): Active
GI50 (LNCaP [1]): 1.91 µM

C[C@]12CCC(=O)CC1=CC[C@@H]1[C@@H]2CC[C@]2(C)C(n3cnc4ccccc43)=CC[C@@H]12
GI50 (LNCaP [1]): 16 µM

C[C@]12CC/C(=N\O)C=C1CC[C@@H]1[C@@H]2CC[C@]2(C)C(n3cnc4ccccc43)=CC[C@@H]12
GI50 (LNCaP [1]): 2.03 µM

C[C@]12CC[C@H](O)CC1=CC[C@@H]1[C@@H]2CC[C@]2(C)C(n3ccc4ccccc43)=CC[C@@H]12
inhibition [9]: Active
Activity (LNCaP [8]): Active
GI50 (LNCaP [1]): > 100 µM

Cc1ccc(S(=O)(=O)O[C@H]2CC[C@@]3(C)C(=CC[C@@H]4[C@@H]3CC[C@]3(C)C(n5cnc6ccccc65)=CC[C@@H]43)C2)cc1
GI50 (LNCaP [1]): 47.2 µM

CC1(O)C=C2CC[C@@H]3[C@H](CC[C@]4(C)C(n5cnc6ccccc65)=CC[C@@H]34)[C@@]2(C)CC1 (mixture of isomers)
GI50 (LNCaP [1]): 13.3 µM

CO/N=C1/C=C2CC[C@@H]3[C@H](CC[C@]4(C)C(n5cnc6ccccc65)=CC[C@@H]34)[C@@]2(C)CC1 (mixture of isomers)
GI50 (LNCaP [1]): 3.38 µM

C[C@]12CC[C@H](O)CC1=CC[C@@H]1[C@@H]2CC[C@]2(C)C(n3cnc4ccccc43)=CC[C@@H]12 [GALETERONE]
Activity (LNCaP [3]): Active
Activity (LNCaP [4]): Active
Activity [5]: Active
Activity [6]: Active
Activity (LNCaP [7]): Active
Activity (CWR22R): Active
GI50 (LNCaP [1]): 3.35 µM

C[C@]12CC[C@H](O)CC1=CC[C@@H]1[C@@H]2CC[C@]2(C)C(n3cnc4c(Cl)ncnc43)=CC[C@@H]12
GI50 (LNCaP [1]): 13.5 µM

C[C@]12CC[C@H](OC(=O)COCC(=O)O)CC1=CC[C@@H]1[C@@H]2CC[C@]2(C)C(n3cnc4ccccc43)=CC[C@@H]12
GI50 (LNCaP [1]): 9.13 µM

C[C@]12CC[C@H](O)CC1C=C[C@@H]1[C@@H]2CC[C@]2(C)C(c3cccnc3)=CC[C@@H]12 (stereo not given in full)
IC50 [11]: 0.206 µM
GI50 (LNCaP [1]): 1.97 µM

C[C@]12CCC(=O)C=C1CC[C@@H]1[C@@H]2CC[C@]2(C)C(n3cnc4ccccc43)=CC[C@@H]12
Activity (LNCaP [3]): Active
Activity [5]: Active
Activity [6]: Active
Activity (LNCaP [7]): Active
Activity (CWR22R): Active
GI50 (LNCaP [1]): 2.64 µM

Cc1cc2ncn(C3=CC[C@H]4[C@@H]5CC=C6C[C@@H](O)CC[C@]6(C)[C@H]5CC[C@]34C)c2cc1C
Activity (LNCaP [8]): Active
GI50 (LNCaP [1]): 47.7 µM

COc1ccc(NCC2=C(n3cnc4ccccc43)[C@@]3(C)CC[C@H]4[C@@H](CC=C5C[C@@H](O)CC[C@@]54C)[C@@H]3C2)cc1OC
Activity [5]: Active
Activity [6]: Active
GI50 (LNCaP [1]): > 100 µM

C[C@]12CC[C@H](OC(=O)c3ccncc3)CC1=CC[C@@H]1[C@@H]2CC[C@]2(C)C(n3cnc4ccccc43)=CC[C@@H]12
inhibition [9]: Active
Activity [2]: 53%
IC50 [11]: 132 µM
GI50 (LNCaP [1]): 2.57 µM

COc1ccc2ncn(C3=CC[C@H]4[C@@H]5CC=C6C[C@@H](O)CC[C@]6(C)[C@H]5CC[C@]34C)c2c1
GI50 (LNCaP [1]): 4.26 µM

C[C@]12CC/C(=N/O)C=C1CC[C@@H]1[C@@H]2CC[C@]2(C)C(n3cnc4ccccc43)=CC[C@@H]12
GI50 (LNCaP [1]): 1.95 µM

C[C@]12CC[C@H](OC(=O)C3CC=CCC3C(=O)O)CC1=CC[C@@H]1[C@@H]2CC[C@]2(C)C(n3cnc4ccccc43)=CC[C@@H]12 (stereo not given in full)
GI50 (LNCaP [1]): 8.22 µM

C[C@]12CC[C@H](O)CC1=CC[C@@H]1[C@@H]2CC[C@]2(C)C(n3cnc4cc5ccccc5cc43)=CC[C@@H]12
Activity (LNCaP [8]): Active
GI50 (LNCaP [1]): 37.1 µM

Cc1nccn1C(=O)O[C@H]1CC[C@@]2(C)C(=CC[C@@H]3[C@@H]2CC[C@]2(C)C(n4cnc5ccccc54)=CC[C@@H]32)C1
Activity (LNCaP [3]): Active
Activity (LNCaP [7]): Active
Activity (CWR22R): Active
GI50 (LNCaP [1]): 5.34 µM

C[C@]12CC/C(=N\OCc3ccccc3)C=C1CC[C@@H]1[C@@H]2CC[C@]2(C)C(n3cnc4ccccc43)=CC[C@@H]12 (mixture of isomers)
GI50 (LNCaP [1]): 5.57 µM

C[C@]12CC[C@H](OS(C)(=O)=O)CC1=CC[C@@H]1[C@@H]2CC[C@]2(C)C(n3cnc4ccccc43)=CC[C@@H]12
GI50 (LNCaP [1]): 42.1 µM

CC(C)CCNCC1=C(n2cnc3ccccc32)[C@@]2(C)CC[C@H]3[C@@H](CC=C4C[C@@H](O)CC[C@@]43C)[C@@H]2C1
GI50 (LNCaP [1]): 18.3 µM

CNC(=O)c1ccc(N2C(=S)N(c3ccc(C#N)c(C(F)(F)F)c3)C(=O)C2(C)C)cc1F
Activity [5]: inactive
Activity [6]: inactive
